Series [1] can be described thus: Drug uptake in plasma of immunocompromised nude mouse xenografted with human KYSE520 cells administered qd via oral gavage. It counts as ADME. The note with it: in the assay text read “administered as a single dose via” for “administered qd via”. Put shortly: (§1)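 Female nude mice bearing subcutaneous KYSE-520 xenografts (3 x 10^6 cells in 50% matrigel/HBSS) received a single oral gavage dose of vehicle or compound (30 or 100 mg/kg) once tumors reached roughly 500 mm3. Euthanized at set time points; plasma harvested for drug levels and xenograft fragments for p-ERK.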

Series [2] in a line: Solubility of the compound at pH 6.8. The class given is physicochemical. As to conditions: buffer.
Series [3] in a line: Apparent permeability across apical to basolateral side in human Caco2 cells. It counts as ADME, cell-based. The note with it: Caco-2. (Passage across Caco-2 layers is used to estimate intestinal permeability.)
The nature of series [4]: AUC in C57BL/6 mouse at 5 mg/kg, po by LC-MS/MS analysis. The class given is ADME, organism-based. As to conditions: in vivo. The gist of the method:
(§2)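 Male C57BL/6 mice dosed orally at 5 mg/kg. Whole blood taken by tail transection at 0.25, 0.5, 1, 2, 4 and 7 h into EDTA. Plasma stored at -20 °C, precipitated with acetonitrile containing internal standard. PK parameters from noncompartmental analysis; AUClast by linear trapezoidal rule. %F = (AUCinf,po/AUCinf,iv)×(Dose iv/Dose po), with IV reference at 1 mg/kg via tail vein. Results given as mean.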

Series [5] can be described thus: Oral bioavailability in C57BL/6 mouse at 5 mg/kg by LC-MS/MS analysis. It counts as ADME, organism-based. The note with it: in vivo. The gist of the method:
as §2

The subject of the next series is Mus musculus. The series is described as follows: In vivo inhibition of ERK phosphorylation in human KYSE520 cells xenografted in immunocompromised nude mouse at 30 and 100 mg/kg administered qd through oral gavage. It counts as functional, organism-based. The note with it: in the assay text read “administered as a single dose through” for “administered qd through”. The gist of the method: as §1

The test system of series [6] is KYSE-520 cell line. As to the kind of experiment: Antitumor activity against human KYSE520 cells xenografted in immunocompromised nude mouse assessed as tumor growth inhibition at 10 mg/kg administered qd through oral gavage relative to vehicle control. The class given is functional. Put shortly: (§3)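 Female nude mice inoculated subcutaneously with 3 x 10^6 parental KYSE-520 cells in 50% phenol red-free matrigel in HBSS. Tumors calipered twice weekly in two dimensions. At roughly 200 mm3, mice randomized to vehicle, test compound (10, 30 or 100 mg/kg qd) or erlotinib (80 mg/kg qd), all by oral gavage. Growth compared with vehicle group.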
(In general: Xenograft models place foreign cells or tissue in a host animal.)

Series [7] deals with KYSE-520 cell line. The series is described as follows: Antitumor activity against human KYSE520 cells xenografted in immunocompromised nude mouse assessed as tumor growth inhibition at 30 mg/kg administered qd through oral gavage relative to vehicle control. The class given is functional. Put shortly: as §3
Series [8] relates to KYSE-520 cell line. As to the kind of experiment: Antitumor activity against human KYSE520 cells xenografted in immunocompromised nude mouse assessed as tumor growth at 100 mg/kg administered qd through oral gavage relative to vehicle control. It counts as functional. The gist of the method:
as §3

For series [9], the target named is T1, Tyrosine-protein phosphatase non-receptor type 11 (Homo sapiens, UniProt Q06124).
T1 sequence (Q06124 whole entry): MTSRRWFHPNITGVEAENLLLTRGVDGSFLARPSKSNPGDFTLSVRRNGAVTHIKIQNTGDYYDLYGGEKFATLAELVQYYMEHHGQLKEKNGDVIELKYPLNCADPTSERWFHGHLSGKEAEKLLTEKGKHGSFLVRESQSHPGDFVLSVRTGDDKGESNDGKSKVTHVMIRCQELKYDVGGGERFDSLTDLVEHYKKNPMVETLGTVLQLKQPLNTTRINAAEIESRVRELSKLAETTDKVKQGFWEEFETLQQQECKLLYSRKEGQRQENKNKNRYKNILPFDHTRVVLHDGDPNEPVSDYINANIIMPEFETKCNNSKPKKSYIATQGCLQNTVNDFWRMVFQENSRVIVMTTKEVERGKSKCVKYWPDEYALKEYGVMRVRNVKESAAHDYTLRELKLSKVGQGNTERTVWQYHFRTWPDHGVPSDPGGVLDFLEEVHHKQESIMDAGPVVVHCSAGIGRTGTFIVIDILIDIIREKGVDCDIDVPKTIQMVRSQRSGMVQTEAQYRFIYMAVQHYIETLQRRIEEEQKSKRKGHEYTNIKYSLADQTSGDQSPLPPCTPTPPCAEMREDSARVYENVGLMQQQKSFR
As to the kind of experiment: Inhibition of human 6his-tagged SHP2 (2 to 593 residues) expressed in Escherichia coli BL21 Star (DE3) cells preincubated with IRS1_pY1172(dPEG8)pY1222 for 30 to 60 mins followed by addition of DiFMUP measured after 30 mins by fluorescence analysis.

Series [10] has as its target T2, Tyrosine-protein phosphatase non-receptor type 11 (Homo sapiens) (UniProt Q06124).
T2 sequence (whole entry): T1 sequence (Q06124 whole entry)
The series is described as follows: Inhibition of human 6his-tagged SHP2 (1 to 525 residues) expressed in Escherichia coli BL21 Star (DE3) cells assessed as change in melting temperature at 100 uM by SYPRO orange dye based differential scanning fluorometry. Put shortly:
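Thermal shift with SHP2 1-525 construct at 100 µg/mL, 5× SYPRO Orange, 100 mM Bis-Tris pH 6.5, 100 mM NaCl, 0.25 mM TCEP, 5% DMSO; compound at 100 µM final. Ramp 25–75 °C in 0.5 °C steps, ex 465/em 580 nm. Tm as transition midpoint by semi-parametric fit; ΔTm against mean of 32 DMSO-only apo controls per plate.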
Background: Differential scanning fluorimetry follows unfolding on heating by fluorescence.

Series [11] deals with T1, Tyrosine-protein phosphatase non-receptor type 11. As to the kind of experiment: Inhibition of human SHP2 PTP domain (237 to 529 residues) by fluorescence analysis.
The subject of series [12] is KYSE-520 cell line. The series is described as follows: Antitumor activity against human KYSE520 cells xenografted in immunocompromised nude mouse assessed as tumor stasis at 80 mg/kg administered qd through oral gavage relative to vehicle control. The class given is functional, organism-based. The gist of the method: as §3

Molecules are shown by their SMILES. The source made the active and inactive calls. The calls are words filed in the database; no cut-off is given here. A value given as a limit tells only on which side of the number the result lay.

This note sets out measurements from ChEMBL document CHEMBL4431317, “Allosteric Inhibition of SHP2: Identification of a Potent, Selective, and Orally Efficacious Phosphatase Inhibitor” (J Med Chem, 2016).

For orientation: solubility means how much of the substance goes into solution per volume. Low readings indicate little dissolved substance, high ones much dissolved substance. The Papp A→B is the apparent permeability from the apical to the basolateral side of a cell layer. The AUC is the area under the concentration-time curve, a measure of exposure. High values mean more exposure, low ones less exposure. Broadly, the bioavailability is dose-corrected exposure relative to a reference, in per cent. High values mean much systemic uptake, low ones little systemic uptake. As a reminder, the TGI is the reduction of tumour growth relative to the control group. As usually defined, the T/C is the ratio of treated to control. For the molecule `CC1(N)CCN(c2cnc(-c3cccc(Cl)c3Cl)c(N)n2)CC1`, the Drug uptake entry in [1] is “Dose-dependent effect”. Also, the solubility in series [2] is > 500 µM. Also, the Papp A→B in series [3] amounted to 13.2 ×10⁻⁶ cm/s. In series [4], this molecule came in with an AUC of 565 µM·h. The bioavailability in series [5] came out at 46%. The inhibition entry in the series on Mus musculus is “Active”. Besides, the TGI in the series on KYSE-520 cell line [6] is 19%; in the series with KYSE-520 cell line [7], 61%. Besides, the T/C in the series with KYSE-520 cell line [8] is on record as 3%.
One may read the IC50 as the point on the concentration scale where inhibition reaches its midpoint. High values mean weaker potency in that assay, low ones greater potency in that assay. In series [9], `CNc1nc(N2CCC(C)(N)CC2)cnc1-c1cccc(Cl)c1Cl` displayed an IC50 of 22 µM.
`Nc1nc(N2CCC(N)CC2)ncc1-c1cccc(Cl)c1Cl` came in with an IC50 in series [9] of 1.3 µM.
Same read-out and setting: the figure for `Cc1cccc(-c2cnc(N3C[C@@H](C)N[C@@H](C)C3)nc2N)c1C` is > 100 µM.
`C[C@@H]1CN(c2ncc(-c3ccc(Cl)c(Cl)c3)c(N)n2)C[C@H](C)N1` registered an IC50 in series [9] of 54 µM.
For `CN(C)C1CCN(c2ncc(-c3cccc(Cl)c3Cl)c(N)n2)CC1`, the IC50 in series [9] came out at 6.5 µM.
Broadly, the ΔTm is the shift of the melting midpoint relative to a reference. For `C[C@@H]1CN(c2ncc(-c3cccc(Cl)c3Cl)c(N)n2)C[C@H](C)N1`, the ΔTm in [10] is 3 to 3.02 °C. The IC50 in series [11] is > 100 µM.
With `C#Cc1cccc(Nc2ncnc3cc(OCCOC)c(OCCOC)cc23)c1`, the result in the series with KYSE-520 cell line [12] was Active.
Regarding `C[C@@H]1CN(c2ncc(-c3cccc(Cl)c3)c(N)n2)C[C@H](C)N1`, in [9], the IC50 came to 99 µM.
